6 molecules from ChEMBL document CHEMBL3585276, “Topoisomerase I and II inhibitory activity, cytotoxicity, and structure-activity relationship study of dihydroxylated 2,6-diphenyl-4-aryl pyridines” (Bioorg Med Chem, 2015) can be followed below.

Some results are limits rather than exact numbers.

Assay [1] addresses DNA topoisomerase 2-alpha (Homo sapiens) (UniProt P11388). Put plainly: Inhibition of recombinant human DNA topoisomerase-2alpha using supercoiled pBR322 plasmid DNA as substrate at 100 uM after 30 mins by agarose gel electrophoresis relative to control. Summed up: (§1)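 200 ng supercoiled pBR322 with 1 unit human topo II, incubated 30 min at 30 °C with or without compound in 10 mM Tris–HCl pH 7.9, 50 mM NaCl, 5 mM MgCl2, 1 mM EDTA, 1 mM ATP and 15 µg/mL BSA. Reaction was stopped with 7 mM EDTA and run on 1% agarose in TAE at 25 V. Gel was stained with ethidium bromide, visualized under UV, and supercoiled DNA quantitated densitometrically.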

The test system of the next assay is DU-145. Put plainly: Cytotoxicity against human DU145 cells measured on day 4 by CCK8 assay. Conditions: DU-145, 96 h. Format: functional, cell-based. In outline: (§2)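 Cells seeded at […], grown overnight in medium with 10% FBS at 37 °C under 5% CO2. On day 2 they were serum-starved 4 h, then exposed to graded compound concentrations. On day 4 CCK-8 was added for a further 4 h and absorbance read at 450 nm. IC50 came from a four-parameter logistic fit, mean ± SD of three experiments in triplicate.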

The next assay has as its system HCT-15. Put plainly: Cytotoxicity against human HCT15 cells measured on day 4 by CCK8 assay. Conditions: HCT-15, 96 h. It counts as functional, cell-based. In outline: as §2
A further assay relates to HeLa. Put plainly: Cytotoxicity against human HeLa cells measured on day 4 by CCK8 assay. Format: functional, cell-based. Conditions: 96 h. In outline: as §2
The test system of another assay is T47D. Briefly: Cytotoxicity against human T47D cells measured on day 4 by CCK8 assay. Format: functional, cell-based. Conditions: 96 h. In outline:
as §2

Assay [2] has as its target DNA topoisomerase 2-alpha (Homo sapiens) (UniProt P11388). Briefly: Inhibition of recombinant human DNA topoisomerase-2alpha using supercoiled pBR322 plasmid DNA as substrate at 20 uM after 30 mins by agarose gel electrophoresis relative to control. In outline: as §1
The target in assay [3] is T1, DNA topoisomerase 1 (Homo sapiens) (UniProt P11387).
T1 sequence (whole entry): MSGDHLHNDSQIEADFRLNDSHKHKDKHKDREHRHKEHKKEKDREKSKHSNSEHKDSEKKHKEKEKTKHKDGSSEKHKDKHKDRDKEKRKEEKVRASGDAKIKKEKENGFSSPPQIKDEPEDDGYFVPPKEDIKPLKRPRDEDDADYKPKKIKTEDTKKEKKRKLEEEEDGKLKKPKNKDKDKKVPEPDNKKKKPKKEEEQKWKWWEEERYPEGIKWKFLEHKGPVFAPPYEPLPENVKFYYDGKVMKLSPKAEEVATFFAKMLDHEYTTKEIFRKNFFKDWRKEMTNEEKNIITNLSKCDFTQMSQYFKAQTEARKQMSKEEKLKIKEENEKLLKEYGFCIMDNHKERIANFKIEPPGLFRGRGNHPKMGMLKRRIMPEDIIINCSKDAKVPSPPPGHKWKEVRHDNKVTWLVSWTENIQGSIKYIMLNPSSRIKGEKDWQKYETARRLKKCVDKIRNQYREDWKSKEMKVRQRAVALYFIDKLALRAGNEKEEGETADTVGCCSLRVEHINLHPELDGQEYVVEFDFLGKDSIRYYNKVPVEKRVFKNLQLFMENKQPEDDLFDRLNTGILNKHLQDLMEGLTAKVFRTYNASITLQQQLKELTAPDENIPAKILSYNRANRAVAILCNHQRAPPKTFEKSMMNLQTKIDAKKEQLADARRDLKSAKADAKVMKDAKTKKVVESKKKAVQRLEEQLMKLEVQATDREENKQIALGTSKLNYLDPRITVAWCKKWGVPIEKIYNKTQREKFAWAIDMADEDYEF
Put plainly: Inhibition of recombinant human DNA topoisomerase-1 assessed as relaxation of supercoiled DNA pBR322 at 100 uM after 30 mins by agarose gel electrophoresis relative to control. Summed up:
(§3)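 Relaxation assay with 100 ng pBR322 plasmid DNA and 1 unit recombinant human topo I. Buffer was 10 mM Tris–HCl pH 7.9, 150 mM NaCl, 0.1% BSA, 1 mM spermidine and 5% glycerol, incubated 37 °C for 30 min with or without compound. Products were run on a 1% agarose gel in TAE at 15 V for 7 h and stained with ethidium bromide (0.5 µg/mL) for 30 min.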

Assay [4] concerns the target T1, DNA topoisomerase 1 (Homo sapiens). Put plainly: Inhibition of recombinant human DNA topoisomerase-1 assessed as relaxation of supercoiled DNA pBR322 at 20 uM after 30 mins by agarose gel electrophoresis relative to control. Summed up:
as §3

DNA topoisomerase 2-alpha (Homo sapiens), sequence (P11388 whole entry): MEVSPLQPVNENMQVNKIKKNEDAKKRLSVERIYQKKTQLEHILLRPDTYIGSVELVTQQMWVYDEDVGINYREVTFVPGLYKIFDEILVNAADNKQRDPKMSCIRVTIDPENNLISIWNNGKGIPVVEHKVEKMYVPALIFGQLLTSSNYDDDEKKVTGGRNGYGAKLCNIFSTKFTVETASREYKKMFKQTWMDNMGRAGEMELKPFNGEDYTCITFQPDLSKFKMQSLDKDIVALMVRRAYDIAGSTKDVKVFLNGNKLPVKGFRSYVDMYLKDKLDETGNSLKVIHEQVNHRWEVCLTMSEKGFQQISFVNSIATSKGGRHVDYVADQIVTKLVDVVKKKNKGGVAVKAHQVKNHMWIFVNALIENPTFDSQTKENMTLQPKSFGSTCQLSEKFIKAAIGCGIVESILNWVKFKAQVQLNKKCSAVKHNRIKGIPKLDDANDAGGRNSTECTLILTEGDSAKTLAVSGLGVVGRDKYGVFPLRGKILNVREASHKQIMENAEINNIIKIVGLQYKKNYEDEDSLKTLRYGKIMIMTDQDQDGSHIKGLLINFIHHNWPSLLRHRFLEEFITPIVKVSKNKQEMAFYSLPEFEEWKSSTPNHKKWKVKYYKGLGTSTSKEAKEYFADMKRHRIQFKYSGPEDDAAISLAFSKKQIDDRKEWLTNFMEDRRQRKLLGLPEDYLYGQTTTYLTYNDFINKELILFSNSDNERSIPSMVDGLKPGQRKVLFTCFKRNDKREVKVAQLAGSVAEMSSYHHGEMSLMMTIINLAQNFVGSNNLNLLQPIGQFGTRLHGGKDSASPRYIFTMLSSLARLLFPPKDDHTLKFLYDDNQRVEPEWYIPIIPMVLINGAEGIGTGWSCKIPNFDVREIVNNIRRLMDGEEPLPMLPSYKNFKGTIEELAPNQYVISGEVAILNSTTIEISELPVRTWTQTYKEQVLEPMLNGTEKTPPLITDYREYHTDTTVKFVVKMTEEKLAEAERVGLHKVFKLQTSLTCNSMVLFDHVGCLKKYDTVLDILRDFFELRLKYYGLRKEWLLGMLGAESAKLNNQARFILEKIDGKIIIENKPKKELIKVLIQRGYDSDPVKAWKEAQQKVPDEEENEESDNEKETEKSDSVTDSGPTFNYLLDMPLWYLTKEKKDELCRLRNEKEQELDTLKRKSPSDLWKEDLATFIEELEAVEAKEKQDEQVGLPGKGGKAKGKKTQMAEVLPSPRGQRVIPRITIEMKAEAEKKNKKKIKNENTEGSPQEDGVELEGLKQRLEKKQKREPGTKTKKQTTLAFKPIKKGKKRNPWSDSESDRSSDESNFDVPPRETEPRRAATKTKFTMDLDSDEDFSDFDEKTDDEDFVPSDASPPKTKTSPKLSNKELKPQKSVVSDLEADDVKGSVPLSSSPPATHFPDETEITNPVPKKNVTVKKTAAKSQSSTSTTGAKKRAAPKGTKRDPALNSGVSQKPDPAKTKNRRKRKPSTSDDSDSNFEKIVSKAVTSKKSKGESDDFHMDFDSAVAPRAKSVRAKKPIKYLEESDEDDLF

As to `Oc1ccc(-c2cc(-c3ccco3)cc(-c3ccccc3O)n2)cc1`, the inhibition in assay [1] came to 84.8%; in assay [2] it was 13.6%; in assay [3], 83%; in assay [4] it was 0%. Also, the IC50 in the assay with DU-145, in the assay with HCT-15, with HeLa and in the assay with T47D was more than 50 µM each time.

For the molecule `Oc1ccc(-c2cc(-c3cccs3)cc(-c3ccccc3O)n2)cc1`, the inhibition in assay [1] turned out to be 76.4%; in assay [2] it was 30.2%; in assay [3], 72.2%; in assay [4] it was 2%. Also, the IC50 with DU-145, in the assay with HCT-15, in the assay with HeLa and with T47D was more than 50 µM each time.

Turning to `Oc1cccc(-c2cc(-c3ccsc3)cc(-c3cccc(O)c3)n2)c1`, the inhibition in assay [1] turned out to be 88.1%; in assay [2], 23%; in assay [3] it was 59.2%; in assay [4], 4.5%. The IC50 in the assay with DU-145 was found to be 1.31 µM; with HCT-15 it was 1.63 µM; with HeLa, 16.6 µM; in the assay on T47D it was 1.51 µM.

For `Oc1cccc(-c2cc(-c3cccs3)cc(-c3ccccc3O)n2)c1`, the inhibition in assay [1] amounted to 78.1%; in assay [2], 12.1%; in assay [3], 83.2%; in assay [4], 1.5%. In addition, the IC50 in the assay on DU-145 is 9.3 µM; in the assay on HCT-15, more than 50 µM; with HeLa it was more than 50 µM; in the assay on T47D, more than 50 µM.

With `Oc1ccccc1-c1cc(-c2ccco2)cc(-c2ccccc2O)n1`, the inhibition in assay [1] amounted to 52.2%; in assay [2], 13.3%; in assay [3] it was 89.1%; in assay [4], 0.2%. Moreover, the IC50 with DU-145, in the assay with HCT-15, in the assay with HeLa and in the assay on T47D was more than 50 µM each time.

As to `Oc1cccc(-c2cc(-c3ccccn3)cc(-c3ccccc3O)n2)c1`, the inhibition came out at 62.5% in assay [1], 1.5% in assay [2], 35.4% in assay [3] and 0.1% in assay [4]. The IC50 in the assay on DU-145 was 17.1 µM; with HCT-15, more than 50 µM; in the assay on HeLa, 2.02 µM; with T47D it was 2.56 µM.
